Test results published in BindingDB's records for doi:10.1016/j.bmc.2010.11.059 (University of Eastern Finland, 2011).

Legend:
Cannabinoid receptor 2 = Cannabinoid receptor 2 (Homo sapiens, UniProt P34972); test: Agonist activity at human recombinant cannabinoid CB2 receptor expressed in CHO cells by [35S]GTPgammaS binding assay
Outline: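 hCB2 [35S]GTPγS binding concentration–response curves, run only for ligands giving over 50% relative activity at 10 µM. logEC50 and Emax come from nonlinear regression fitted to a sigmoidal concentration–response equation. Emax is given as percent of the 10 nM HU-210 response. Mean SEM of at least three experiments in duplicate.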

Cannabinoid receptor 1 = Cannabinoid receptor 1 (Rattus norvegicus, UniProt P20272); test: Antagonist activity at rat cannabinoid CB1 receptor in Wistar rat cerebellar membranes by [35S]GTPgammaS binding assay
Outline: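 Non-recombinant rat cerebellar membrane fractions, [35S]GTPγS binding. Compounds screened at a single concentration for their ability to antagonise the response to 10 nM HU-210 agonist.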

Chain of Cannabinoid receptor 2 (P34972 whole entry): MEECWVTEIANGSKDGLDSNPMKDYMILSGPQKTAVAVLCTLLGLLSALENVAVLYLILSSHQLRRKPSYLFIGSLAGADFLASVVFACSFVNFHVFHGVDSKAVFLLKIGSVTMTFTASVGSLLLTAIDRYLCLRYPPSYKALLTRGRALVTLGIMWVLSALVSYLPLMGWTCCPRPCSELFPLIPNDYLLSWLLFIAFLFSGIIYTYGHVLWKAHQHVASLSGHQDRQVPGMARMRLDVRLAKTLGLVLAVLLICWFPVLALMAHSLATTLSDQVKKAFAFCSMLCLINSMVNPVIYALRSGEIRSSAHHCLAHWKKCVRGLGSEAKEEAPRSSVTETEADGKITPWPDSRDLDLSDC
Chain of Cannabinoid receptor 1 (P20272 whole entry): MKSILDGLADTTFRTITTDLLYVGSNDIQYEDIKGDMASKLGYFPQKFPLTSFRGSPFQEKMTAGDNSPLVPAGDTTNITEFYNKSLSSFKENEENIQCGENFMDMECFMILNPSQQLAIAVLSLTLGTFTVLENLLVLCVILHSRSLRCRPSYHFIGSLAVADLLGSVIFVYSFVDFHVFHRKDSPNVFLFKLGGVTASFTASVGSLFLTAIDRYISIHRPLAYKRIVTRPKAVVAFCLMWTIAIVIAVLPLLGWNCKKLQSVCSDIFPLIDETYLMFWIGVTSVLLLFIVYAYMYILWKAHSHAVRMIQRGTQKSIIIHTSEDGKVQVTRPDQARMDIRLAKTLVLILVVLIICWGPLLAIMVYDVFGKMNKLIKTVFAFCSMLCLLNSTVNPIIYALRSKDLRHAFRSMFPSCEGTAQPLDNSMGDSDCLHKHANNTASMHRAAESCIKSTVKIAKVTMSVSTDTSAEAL

Structure (SMILES) | EC50 (Cannabinoid receptor 2) [nM] | EC50 (Cannabinoid receptor 1) [nM]
FC(F)(F)c1cccc(Nc2ncnc3ccccc23)c1 | 2510 | –
FC(F)(F)c1ccccc1Nc1ccc2ccccc2n1 | 6300 | –
FC(F)(F)c1cccc(Nc2ccc3ccccc3n2)c1 | 1250 | –
COc1cccc(Nc2ccc3ccccc3n2)c1 | 2510 | –
Clc1ccccc1Nc1ccc2ccccc2n1 | 6300 | –
Clc1cccc(Nc2ccc3ccccc3n2)c1 | 2510 | –
O=C(c1cnc(Nc2cccc(C(F)(F)F)c2)c2ccccc12)N1CCOCC1 | 15.8 | 9990
Brc1cccc(Nc2ccc3ccccc3n2)c1 | 1990 | –
c1ccc2nc(NC3CCCCC3)ccc2c1 | 6300 | –
FC(F)(F)c1cccc(Nc2cnc3ccccc3n2)c1 | 3980 | –
FC(F)(F)c1cccc(Nc2ncc3ccccc3n2)c1 | 3160 | –
FC(F)(F)c1cccc(Nc2ccnc3ccccc23)c1 | 3160 | –
O=C(NCC1CCCCC1)c1cnc(Nc2cccc(C(F)(F)F)c2)c2ccccc12 | 1580 | –
O=C(NC1CCCCC1)c1cnc(Nc2cccc(C(F)(F)F)c2)c2ccccc12 | 1990 | –
COc1ccccc1Nc1ccc2ccccc2n1 | 5010 | –
FC(F)(F)c1cccc(Nc2nccc3ccccc23)c1 | 1580 | –
COc1ccc(Nc2ccc3ccccc3n2)cc1 [2-(4''-Methoxyanilino)Quinoline] | 1990 | –
c1ccc(Sc2ccc3ccccc3n2)cc1 [2-Phenylsulfanyl-Quinoline] | 3980 | –
Clc1ccc(Nc2ccc3ccccc3n2)cc1 [N-(4-chlorophenyl)quinolin-2-amine] | 1990 | –
